Assay results from different studies.
RAF1 Y340D/Y341D: RAF proto-oncogene serine/threonine-protein kinase (RAF1, Homo sapiens, UniProt P04049, Y340D/Y341D)
RAF1: RAF proto-oncogene serine/threonine-protein kinase (RAF1, Homo sapiens, UniProt P04049)

SMILES	target	effect on	mode	technique	concentration	measurement	value
C#Cc1n[nH]c2c(-c3cn(C(C)c4ccccn4)c(=O)[nH]c3=O)cc(F)cc12 (stereo not shown)	RAF1 Y340D/Y341D	enzyme activity	inhibitor		1 µM	inhibition	15.5%
Cn1cncc1[C@](O)(COc1ccc(C#N)cc1-c1ccc(OC(F)(F)F)cc1)c1ccc(C#N)cc1	RAF1	cell-free assay		competition with immobilised ligand	1 µM	remaining binding	100%
COc1ncccc1-c1cnn2ccc(N3CCN(C(=O)OC(C)C)CC3)nc12	RAF1	binding		competition with immobilised ligand	1 µM	remaining binding	60%
Cn1cc(-c2cccc(N3CCc4c(sc5c4CC(C)(C)C5)C3=O)c2CO)cc(Nc2ccncn2)c1=O	RAF1 Y340D/Y341D	enzyme activity	inhibitor		1 µM	inhibition	10%
Cc1nn(C)cc1-c1nc2c(N3CCN(Cc4ccc(Cl)cc4)CC3)c(Cl)cnc2[nH]1	RAF1	binding		competition with immobilised ligand	1 µM	remaining binding	69%
C#Cc1n[nH]c2c(-c3cn([C@@H](C)c4ccccc4)c(=O)[nH]c3=O)cc(F)cc12	RAF1 Y340D/Y341D	enzyme activity	inhibitor		0.1 µM	inhibition	4.4%
CC(C)(C)c1cc(C=C(C#N)C#N)cc(Br)c1O	RAF1	enzyme activity	inhibitor		0.5 µM	remaining activity	104%
Nc1ncc(-c2nc(N3CCOCC3)nc(N3CCOCC3)n2)c(C(F)F)n1	RAF1	binding		competition with immobilised ligand	10 µM	remaining binding	98%
Cn1cc(-c2cc(F)cc(N3CCn4c(cc5c4CCCC5)C3=O)c2CO)cc(Nc2ccc(N3CCN(C4COC4)CC3)cn2)c1=O	RAF1 Y340D/Y341D	enzyme activity	inhibitor		0.1 µM	inhibition	5%
O=c1[nH]c2ccccc2n1C1CCN(Cc2ccc(-c3[nH]c4cc5ncnc5cc4nc3-c3ccccc3)cc2)CC1	RAF1	cell-free assay			0.5 µM	remaining signal	94.7%
